Data from ChEMBL document CHEMBL1145953 (J Med Chem, 2003).

Assays:
Adenosine receptor A3 [1] = target: T1, Adenosine receptor A3 (Homo sapiens, UniProt P0DMS8); experiment: Binding affinity using [125I]ABA against human Adenosine A3 receptor
T1 sequence (P0DMS8 whole entry): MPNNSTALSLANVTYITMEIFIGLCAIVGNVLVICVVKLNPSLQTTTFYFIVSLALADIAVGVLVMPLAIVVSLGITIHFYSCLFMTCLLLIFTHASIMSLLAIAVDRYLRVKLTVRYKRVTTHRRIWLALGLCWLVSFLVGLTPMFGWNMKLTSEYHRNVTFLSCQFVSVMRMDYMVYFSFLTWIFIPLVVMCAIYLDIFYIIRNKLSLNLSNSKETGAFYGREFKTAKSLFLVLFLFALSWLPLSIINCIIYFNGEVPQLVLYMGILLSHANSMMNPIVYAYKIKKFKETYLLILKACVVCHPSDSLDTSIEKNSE

Adenosine receptor A1 = target: T2, Adenosine receptor A1 (Homo sapiens, UniProt P30542); experiment: Binding affinity using [125I]ABA against human Adenosine A1 receptor
T2 sequence (P30542 whole entry): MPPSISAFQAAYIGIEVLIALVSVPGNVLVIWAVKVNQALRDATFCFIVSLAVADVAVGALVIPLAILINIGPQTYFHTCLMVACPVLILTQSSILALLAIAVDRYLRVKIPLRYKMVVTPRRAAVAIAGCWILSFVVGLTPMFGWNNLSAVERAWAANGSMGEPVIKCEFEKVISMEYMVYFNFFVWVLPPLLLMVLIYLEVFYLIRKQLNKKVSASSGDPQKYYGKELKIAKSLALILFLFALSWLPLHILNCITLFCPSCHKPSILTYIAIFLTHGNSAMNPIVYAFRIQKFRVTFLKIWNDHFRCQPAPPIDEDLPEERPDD

[2] = target: Adenosine receptors; A1 & A3 (Homo sapiens) (UniProt P30542+P0DMS8); experiment: Ratio of binding affinity for human adenosine A1 and A3 receptors; type: protein assay
[3] = Tested for pKa value of compound; type: physicochemical
Adenosine receptor A3 [4] = target: T1, Adenosine receptor A3; experiment: Inhibition of isoproterenol-stimulated cAMP accumulation in HEK 293 cells expressing human Adenosine A3 receptor; type: functional, cell-based, HEK293
Outline: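 Functional assay in HEK 293 cells with recombinant human A3 receptors. Cells are stimulated with isoproterenol, and the drop in cAMP accumulation is measured over a concentration–response range. EC50 comes from the curve. Mean and SEM of three experiments, each run in duplicate.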

Ki (Adenosine receptor A3 [1]) [µM] | Ki (Adenosine receptor A1) [µM] | Ratio [2] | pKa [3] | EC50 (Adenosine receptor A3 [4]) [µM] | SMILES
0.072 | 4.6 | 64 | – | – | CNC(=O)[C@H]1O[C@@H](n2cnc3c(NCc4cccc(I)c4)ncnc32)[C@H](O)[C@@H]1N
0.0016 | 0.068 | 42 | – | – | CNC(=O)[C@H]1O[C@@H](n2cnc3c(NCc4cc(Cl)ccc4OCc4cc(C)no4)ncnc32)[C@H](O)[C@@H]1O
0.0048 | 0.065 | 13 | – | – | CNC(=O)[C@H]1O[C@@H](n2cnc3c(NC)ncnc32)[C@H](O)[C@@H]1O
0.0058 | 7.3 | – | 6.25 | 0.0034 | CNC(=O)[C@H]1O[C@@H](n2cnc3c(NCc4cc(Cl)ccc4OCc4cc(C)no4)ncnc32)[C@H](O)[C@@H]1N
0.12 | – | 194 | – | – | CNC(=O)[C@H]1O[C@@H](n2cnc3c(NC)ncnc32)[C@H](O)[C@@H]1N
